Published values collected from several papers.
Target: Adenosine receptor A1 (ADORA1, Homo sapiens, UniProt P30542)
One construct used (P30542 1-326): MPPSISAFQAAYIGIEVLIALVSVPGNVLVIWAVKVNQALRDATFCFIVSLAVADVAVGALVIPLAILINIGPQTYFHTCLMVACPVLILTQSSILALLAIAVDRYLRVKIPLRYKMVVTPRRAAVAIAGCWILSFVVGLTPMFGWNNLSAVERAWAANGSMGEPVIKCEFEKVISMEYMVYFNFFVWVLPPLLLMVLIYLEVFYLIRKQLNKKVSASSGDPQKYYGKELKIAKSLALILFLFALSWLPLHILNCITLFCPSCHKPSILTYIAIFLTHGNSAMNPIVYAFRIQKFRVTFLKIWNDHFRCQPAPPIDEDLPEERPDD

Compound	read-out	technique	tested at	notes	inhibition [%]
CNc1nc(Cl)nc2c1ncn2[C@@H]1OC[C@@H](O)[C@H]1O	ligand displacement	radioligand	10 µM	cell membranes	< 10
Cn1c(=O)[nH]c2nc[nH]c2c1=O	ligand displacement	radioligand	30 µM	cell membranes	78
C=CN1CCCn2c1nc1c2c(=O)n(C)c(=O)n1C	ligand displacement	radioligand	10 µM	cell membranes	21
CNc1ncnc2c1ncn2[C@@H]1OC[C@@H](O)[C@H]1O	ligand displacement	radioligand	10 µM	cell membranes	< 10
CNC(=O)[C@@]12C[C@@H]1[C@@H](n1cnc3c(NC)nc(C#C[c-]4cccc4)nc31)[C@H](O)[C@@H]2O.[Fe+2].c1cc[cH-]c1	ligand displacement	radioligand	10 µM	cell membranes	25
O=C(Nc1ccc(S(=O)(=O)N2CCC(Cl)CC2)cc1)c1ccc([N+](=O)[O-])o1	ligand displacement	radioligand	10 µM	–	12
O[C@@H]1[C@H](O)CO[C@H]1n1cnc2c(NCc3cccc(F)c3)ncnc21	ligand displacement	radioligand	10 µM	cell membranes	16
O=C(c1ccc(Cl)cc1)N(Cc1ccccc1)C1CCCCC1	cell-free assay	–	10 µM	–	1.7
O=C1N=C(N2CCCCN2)S/C1=C\c1ccc(F)cc1O	ligand displacement	radioligand	10 µM	–	< 10
Oc1cccc(Nc2nc(-c3ccc(F)cc3F)cs2)c1	cell-free assay	–	10 µM	–	46.5
Ic1cccc2cnccc12	ligand displacement	radioligand	10 µM	–	-5
